Published values pooled from the literature.
Compare with care: the assays were run in different laboratories.
Effect on: cell growth or viability

C[C@@H]1CC[C@@H]([C@](C)(O)CNCc2ccccc2)[C@H](OCc2ccccc2)C1  inhibition (MDA-MB-231; MTT; 10 µM, 72 h): 76.8%
O=C(C=Cc1ccccc1)Nc1cc(-c2ccnc(N3CCC(O)CC3)c2)ccn1  IC50 (MDA-MB-231; MTT; 72 h): 3 nM
CCc1c(C)c2ccc(OCC=Cc3ccccc3)c(C)c2oc1=O  viability (MDA-MB-231; MTT; 1000 µg/mL): 2.75%
COc1ccc(CNC[C@@](C)(O)[C@@H]2CC[C@@H](C)C[C@H]2OCc2ccccc2)cc1  inhibition (MDA-MB-231; MTT; 30 µM, 72 h): 83.5%
Cc1c(Cc2ccccc2)c(=O)oc2c(C)c(OCC(=O)NN=Cc3ccc([N+](=O)[O-])cc3)ccc12  viability (MDA-MB-231; MTT; 125 µg/mL): 23.7%
Cc1c(C(=O)O)ccc2c3n(nc12)[C@@H]1[C@H](C3)N(CC2CC2)[C@@]2(C(=O)Nc3cc(Cl)ccc32)[C@H]1c1cccc(Cl)c1F  GI50 (hTERT-RPE1; ATP luminescence; 72 h): 21 nM
O=C(C=Cc1ccccc1)Nc1cccc(-c2ccnc(N3CCC(O)CC3)c2)c1  inhibition (MDA-MB-231; MTT; 5 µM): 61.6%
CCC[C@H]1NC(=O)[C@H](Cc2cc(Cl)ccc2-c2cnn(C)c2)N(C)C(=O)[C@H](CC(C)C)NC(=O)[C@@H](N(C)C(=O)[C@H](CCCCN2CCOCC2)NC(=O)[C@@H](c2cccnc2)C2CCCCC2)CCCCNC1=O  GI50 (NCI-H526; MTT; 5 days): 3400 nM
CCc1c(C)c2ccc(OCc3nnc(S)n3N)c(C)c2oc1=O  viability (MDA-MB-231; MTT; 31.25 µg/mL): 94.3%
C=C(C)[C@@H]1CC[C@@H](C)C[C@H]1OCc1ccccc1  inhibition (MDA-MB-231; MTT; 10 µM, 72 h): 21.9%
CCNC(=S)NNC(=O)COc1ccc2c(C)c(CC)c(=O)oc2c1C  viability (MDA-MB-231; MTT; 62.5 µg/mL): 84.5%
C[C@@H]1CC[C@@H]([C@@](O)(CNCc2ccccc2)COCc2ccc(F)cc2)[C@H](OCc2ccc(F)cc2)C1  inhibition (MDA-MB-231; MTT; 30 µM, 72 h): 98.8%
CC(C)C[C@@H]1NC(=O)[C@@H](N(C)C(=O)[C@H](CC2CCC2)NC(=O)[C@@H]2C[C@@H](F)CN2C(=O)C2(C(F)(F)F)CC(F)(F)C2)CCCCNC(=O)C2(CC2)NC(=O)[C@H](Cc2cc(Cl)ccc2Cl)N(C)C1=O  GI50 (NCI-H526; MTT; 5 days): 240 nM
C=CC(=O)NC1CCN(c2ncc3ncnc(Nc4ccc(Oc5ccc6c(c5)ncn6C)c(C)c4)c3n2)CC1  EC50 (Panc 04.03): 5190 nM
COc1cccc(CNC[C@@](C)(O)[C@@H]2CC[C@@H](C)C[C@H]2OCc2ccccc2)c1  inhibition (MDA-MB-231; MTT; 10 µM, 72 h): 36%
